Assay results from PubChem BioAssay AID449757 (Broad Institute, 2010).
The source made the active and inactive calls.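 The calls were made as follows: active = compounds whose fitted caspase activation midpoint falls no more than tenfold above the top tested dose; inconclusive = flat fit with activity between 30 and 70 percent, or failed fit; inactive = the rest.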

Tested on: MEF Flag-A1-IRES-BIM, caspase-Glo luminescence, 3 h
Assay: Caspase-Glo signal, Flag-A1-IRES-BIM MEF cells – cell-based, alternate construct, luminescence, A1 (Bcl2A1) inhibitor project, dose response (AID 449757)
How it was run: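 Assay system: mouse embryonic fibroblasts primed via Flag-A1-IRES-BIM expression construct; quantity: 2500 cells per well, seeded one day before compound; medium: RPMI-1640 growth medium with 10% FBS; doses: 100 nL compound added per well by pin transfer; timing: 3-h compound at 37 °C, 30-min cooling, 1-h reagent at RT; measured by: CaspaseGlo luminescence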

SMILES	AC50
COc1ccc(C2CC(c3c(O)cc(C)oc3=O)=NCCS2)c(OC)c1 (stereo not drawn)	> 35 µM (inactive)
CCOC(=O)C(C(=O)OCC)c1cc(Br)c2noc3c2c1C(=O)c1ccccc1-3	14.8 µM
O=C1/C(=C/c2ccc(N3CCOCC3)o2)SC(=Nc2ccccc2)N1CCc1c[nH]c2ccccc12	> 35 µM (inactive)
Cc1ccc(-c2nc(NC(=O)c3nn(C)cc3[N+](=O)[O-])sc2C)cc1C	3.62 µM
O=C(NCc1ccccc1Br)c1cccc2c1C(=O)c1ccc(-c3ccc(OC(F)(F)F)cc3)cc1S2(=O)=O	> 35 µM (inactive)
COc1ccc(-c2c(C#N)c(N)nc(Sc3ccc(Cl)cc3)c2C#N)cc1	> 35 µM (inactive)
CN1C2CCC1/C(=C/c1ccccn1)C(=O)/C2=C\c1ccccn1	> 35 µM (inactive)
COc1ccc(OC[C@@H](O)CNC(=O)c2cccc3c2C(=O)c2ccc(-c4ccc(F)cc4OCc4ccccc4)cc2S3(=O)=O)cc1	> 35 µM (inactive)
O=C(NC[C@H]1CCCO1)c1cccc2c1C(=O)c1ccc(-c3ccc(F)cc3OCc3ccccc3)cc1S2(=O)=O	> 35 µM (inactive)
CCOc1ccc(NCc2cccn2-c2nnc(N3CCC(C(=O)NCCCN4CC(C)CC(C)C4)CC3)s2)cc1 (stereo not drawn)	> 35 µM (inactive)
CCOC(=O)/C(=C\c1ccc(OC(F)F)cc1)C1=Nn2c(nnc2-c2ccc(Cl)cc2)SC1	4.71 µM
CCc1ccccc1NC(=O)C(CC)Sc1nc2cc3c(cc2c(=O)n1Cc1ccco1)OCO3 (stereo not drawn)	> 35 µM (inactive)
CC(C)(C)C1CCc2onc(C(=O)Nc3cccc(O)c3)c2C1 (stereo not drawn)	> 35 µM (inactive)
CC(C)CC(NC(=O)c1ccc(Cl)cc1)C(=O)OCC(=O)c1ccc2c(c1)NC(=O)CO2 (stereo not drawn)	5.62 µM
COc1ccccc1C(=O)Nc1ccnn1C1CCN(Cc2cn(C)c3ccccc23)CC1	> 35 µM (inactive)
CC(=O)OC(C)(C)/C=C/C(=O)[C@](C)(O)C1[C@H](O)C[C@@]2(C)C3CC=C4C(C[C@H](O)C(=O)C4(C)C)[C@]3(C)C(=O)C[C@]12C (stereo partly drawn)	> 35 µM (inactive)
CCn1c(SCC(=O)c2ccccc2)nnc1-c1cc2cc(Br)ccc2o1	> 35 µM (inactive)
O=C(Nc1ccc2oc(-c3cccc(F)c3)nc2c1)c1ccccc1F	> 35 µM (inactive)
COc1ccccc1-c1cn[nH]c1-c1ccc(OCc2ccccc2)cc1O	> 35 µM (inactive)
CCc1ccc2nc(N(CCCN(C)C)C(=O)c3ccc(S(=O)(=O)N4CCc5ccccc5C4)cc3)sc2c1	> 35 µM (inactive)
CCOc1ccc(OCC(=O)N(CCC2=CCCCC2)c2c(N)n(Cc3ccccc3)c(=O)[nH]c2=O)cc1	20.9 µM
CC(C)N=c1scc(-c2ccco2)n1/N=C/c1ccc(O)c(O)c1	> 35 µM (inactive)

SMILES	AC50
O=C(Nc1ccc([N+](=O)[O-])cc1)c1nc[nH]c1C(=O)NC1CCCCC1	> 35 µM (inactive)
C/C1=C\[C@@H](C)C/C=C/[C@H]2[C@@H]3O[C@]3(C)[C@@H](C)[C@H]3[C@H](Cc4c[nH]c5ccccc45)NC(=O)[C@]32C(=O)/C=C/C(=O)[C@@H]1O	9.84 µM
Cc1ccc(C(=O)/C=C\C(=O)c2ccc(C)cc2)cc1	36.7 µM
CCS(=O)(=O)c1ncc(Cl)c(C(=O)Nc2ccc(S(=O)(=O)N3CCC(C)CC3)cc2)n1	> 35 µM (inactive)
CN(C)C/C=C(\c1ccc(Br)cc1)c1cccnc1	> 35 µM (inactive)
CCc1nc(N=Nc2c(O)[nH]c3ccccc23)c2c3c(sc2n1)CCC3	20.7 µM
Cc1ccc(-c2nc(NC(=O)c3nn(C)cc3[N+](=O)[O-])sc2C)cc1	6.7 µM
CCOc1cccc(C(=O)Nc2cccc(-c3nnc(-c4ccc(C)cc4)o3)c2)c1	8.37 µM
Clc1ccccc1CN(Cc1ccccc1)c1ncnc2nc[nH]c12	> 35 µM (inactive)
CCC1CCCCN1S(=O)(=O)c1ccc(NC(=O)c2nc(S(C)(=O)=O)ncc2Cl)cc1 (stereo not drawn)	3.73 µM
CCOC(=O)c1ccc(-c2ccc(/C=N/NC(=O)CN(c3cccc(C)c3)S(C)(=O)=O)o2)cc1	36.2 µM
Cc1ccc(NC(=S)NC(NC(=O)Cc2cccc3ccccc23)C(Cl)(Cl)Cl)cc1 (stereo not drawn)	20.2 µM
COc1ccc(S(=O)(=O)N2CC(O)CC2C(=O)OCC(=O)Nc2ccc(Cl)cn2)cc1 (stereo not drawn)	> 35 µM (inactive)
CCOc1ccc(N2C(=O)/C(=C\c3ccc(O)c(OC)c3)S(=O)(=O)C2c2cccc([N+](=O)[O-])c2)cc1 (stereo not drawn)	> 35 µM (inactive)
CCCCC1CCC(C(=O)N(CC(C)C)c2c(N)n(Cc3ccccc3)c(=O)[nH]c2=O)CC1 (stereo not drawn)	8.13 µM
N#Cc1cccnc1N1CCN(C(=O)c2cccc3c2C(=O)c2ccc(-c4ccc(Cl)c(C(F)(F)F)c4)cc2S3(=O)=O)CC1	> 35 µM (inactive)
COc1ccc(-c2oc(=O)c3cc(OC)c(OC)cc3c2/C=C/c2cccc([N+](=O)[O-])c2)cc1	> 35 µM (inactive)
CCOC(=O)c1sc(NC(=O)CSc2nc(C)cc(C)c2C#N)c(C#N)c1C	> 35 µM (inactive)
CCOC(=O)COc1ccccc1/C=C\[N+](=O)[O-]	10.5 µM
CCOc1ccc2nc(NCCNC(=O)Nc3cccc(C)c3)c(C#N)cc2c1	33.9 µM
Nc1c(C(=O)Nc2ccc(S(=O)(=O)N3CCCC3)cc2)sc2nc3ccc(OC(F)(F)F)cc3cc12	23.3 µM
Cc1cc(NC(=O)CSc2nc3cc(Cl)ccc3c(=O)n2Cc2ccco2)no1	> 35 µM (inactive)

SMILES	AC50
COC(=O)c1ccc2c(c1)C(C)(C)C(/C=C/c1ccc(O)cc1)=[N+]2C	12.4 µM
COc1ccc(Cn2c(SCc3ccc(C)cc3)nc3cc(OC)c(OC)cc3c2=N)cc1Cl	> 35 µM (inactive)
N#C/C(=C\c1ccc(OCc2ccccc2)cc1)C(=O)Nc1nc2c(s1)CCN(Cc1ccccc1)C2	> 35 µM (inactive)
COCc1cc(C)nc(SCC(=O)Nc2nc(C)cs2)c1C#N	> 35 µM (inactive)
COc1cc(NC(=O)c2cccs2)ccc1NC(=O)c1cc2ccccc2o1	> 35 µM (inactive)
O=C(CCl)N=c1sccn1Cc1ccccc1Cl	> 35 µM (inactive)
COc1cc(C(=O)Nc2cc3c(cc2N2CCCCC2)n(C)c(=O)n3C)cc(OC)c1OC	> 35 µM (inactive)
O=C(COc1ccc(/C=N/NC(=O)c2cc3ccccc3o2)cc1Cl)Nc1ccccc1	9.15 µM
COc1ccc(-c2nc(NC(=O)c3n[nH]c(=O)c4ccccc34)sc2C)cc1	> 35 µM (inactive)
CC[C@H]1CN2CCc3cc(OC)c(OC)cc3[C@@H]2C[C@@H]1C[C@H]1NCCc2cc(OC)c(OC)cc21	> 35 µM (inactive)
Cc1ccc2c(c1)C(=O)C(=O)N2Cc1ccc(Br)cc1	> 35 µM (inactive)
COc1cc(SC#N)ccc1N=Cc1c(C)[nH]n(-c2ccc(C)cc2)c1=O	25.3 µM
O=C(NCCc1ccccc1)C(c1cccs1)N(C(=O)CCl)c1ccc(Cl)cc1 (stereo not drawn)	13.3 µM
COc1ccc(-c2ccc3c(c2)S(=O)(=O)c2cccc(C(=O)NCCOc4ccccc4)c2C3=O)cc1OC	> 35 µM (inactive)
CCOC(=O)c1c(C)oc2c1c(CN1CCN(C(=O)OCC)CC1)c(O)c1ccccc12	7.15 µM
Cc1ccc(C=C2C(Cl)=C(Cl)C(Cl)=C2Cl)cc1	4.67 µM
Cc1nn(Cc2c(Cl)cccc2Cl)c(C)c1NC(=O)c1cn(-c2ccccc2)nc1-c1ccccc1	19.2 µM
Cc1occc1-c1nnc(SCC(=O)NCCc2ccccc2)n1Cc1ccccc1	> 35 µM (inactive)
CCc1ccc(Nc2n[n+](-c3ccccc3)c(/C=C/c3ccccc3)s2)cc1	10.3 µM
Cc1ccc(NC(=O)c2cc(N3C(=O)C=CC3=O)ccc2N2CCOCC2)cc1Cl	15.8 µM
Cc1nn(Cc2ccc(Cl)cc2Cl)c(C)c1NC(=O)Cn1nc([N+](=O)[O-])c(Cl)c1C	> 35 µM (inactive)
COc1ccc2[nH]c3c(=O)n(/N=C/[C@H]4C(C)C=C(C)CC4C)c(=O)[nH]c3c2c1 (stereo partly drawn)	11 µM

SMILES	AC50
O=C(COc1ccccc1[N+](=O)[O-])Nc1ccc(NC(=O)c2cc3ccccc3o2)cc1	28.7 µM
Cc1ccc(C(=O)/C=C/C(=O)c2ccc(C)cc2)cc1	5.64 µM
CC1=CC(=O)C(C(C)C)=C/C1=N/OS(=O)(=O)c1ccccc1	6.53 µM
O=C(Nc1ccc([N+](=O)[O-])cc1)C(Cc1ccccc1)N1C(=O)c2cccc3cccc(c23)C1=O (stereo not drawn)	> 35 µM (inactive)
C#CC(=O)N(c1cc(OC)ccc1OC)C(C(=O)NC1CCCC1)c1cccs1 (stereo not drawn)	> 35 µM (inactive)
Cc1cccc(C)c1NC(=O)CSc1nc(C)c(CC(=O)c2ccc(Br)cc2)c(C)c1C#N	28.8 µM
O=C1/C(=C\c2c(NCCOCCO)nc3ccccn3c2=O)SC(=S)N1Cc1ccco1	> 35 µM (inactive)
O=C(Nc1ccc2oc(-c3ccccc3)nc2c1)c1ccccc1F	> 35 µM (inactive)
Cc1ccc(NC(=O)c2ccc(N/N=C/c3cccc(O)c3)c([N+](=O)[O-])c2)cc1	34.6 µM
COc1ccc(OC)c(NC(=O)c2cc(-c3cc(C)ccc3O)n[nH]2)c1	> 35 µM (inactive)
CCOC(=O)Cc1csc(/N=C/c2c(O)n(-c3ccc(C)c(C)c3)c(=O)c3ccccc23)n1	15.9 µM
Oc1[nH]c2ccc(Br)cc2c1N=NC(=S)Nc1ccc(F)cc1	> 35 µM (inactive)
CCc1ccc(NC(=O)c2nc(S(=O)(=O)Cc3ccccc3)ncc2Cl)cc1	> 35 µM (inactive)
COc1ccccc1CCNC(C)CCc1ccc(O)cc1 (stereo not drawn)	> 35 µM (inactive)
CCOc1cc(/C=C2/C(=N)N3C=CSC3=NC2=O)ccc1OCCCOc1ccccc1C	35.4 µM
COc1ccc(Oc2cc(NC(=O)c3nn(C)cc3[N+](=O)[O-])cc([N+](=O)[O-])c2)cc1	21.3 µM
Cc1ccc2nc(N(CCCN(C)C)C(=O)c3ccc(S(=O)(=O)N4CCc5ccccc5C4)cc3)sc2c1	> 35 µM (inactive)
Cc1ccc(S(=O)(=O)c2nnn3c2nc(Nc2cccc(C)c2)c2ccccc23)cc1	> 35 µM (inactive)
O=[N+]([O-])/C=C/c1cn(Cc2ccc(Cl)cc2)c2ccccc12	15.9 µM
O=C(Oc1cccc(/C=N/Nc2nc(Nc3ccccc3)nc(N3CCOCC3)n2)c1)c1ccco1	> 35 µM (inactive)
CC(C)(C)c1ccc2c(c1)OC(C(=O)N/N=C\c1ccc[nH]1)CO2 (stereo not drawn)	> 35 µM (inactive)
CCCCNC(=O)c1ccc(Cn2c(=S)[nH]c3c([nH]c4ccc(OC)cc43)c2=O)cc1	4.77 µM
